Measurements reported in paper PMC3355950 (The Journal of Neuroscience, 2012).

How the values were obtained:
Test in all cases: Two-electrode voltage-clamp recordings, Xenopus oocytes
Type in all cases: cell-based
GluN1/GluN2A V783D = GluN1/GluN2A V783D (Rattus norvegicus, UniProt P35439+Q00959, V783D); conditions: 100 μM glutamate + 3 μM glycine
GluN1/GluN2A M788I = GluN1/GluN2A M788I (Rattus norvegicus, UniProt P35439+Q00959, M788I); conditions: 100 μM glutamate + 3 μM glycine
GluN1/2A-(2D S1) = GluN1/2A-(2D S1) (Rattus norvegicus, UniProt P35439+Q00959, A414R/D421P/DELINS438-452SQLNRTHSPPPDAPRPE/E427G/I408V/I422A/K454R/K466R/K472G/L425I/N404Q/N432D/N490D/N491G/R469H/S407T/S468A/S538A/T426S/T433S/T474S/V409A/V430I/V471I/V489I/V501F/V506D/V509I/V521I); conditions: 100 μM glutamate + 3 μM glycine
Procedure, shortened: (§1)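 cRNA from linearized constructs injected into female Xenopus laevis oocytes. Two-electrode voltage clamp done 3–4 d later at 23°C, holding at −40 mV, in 90 NaCl, 1 KCl, 10 HEPES, 0.5 BaCl₂, 0.01 EDTA (mM), pH 7.4. […] Max inhibition is (control − residual at saturating compound)/control.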

GluN1/GluN2B F784V = GluN1/GluN2B F784V (Rattus norvegicus, UniProt P35439+Q00960, F784V)
Sequence of GluN1/GluN2B F784V (Q00960 27-1482 F784V, other chains not shown): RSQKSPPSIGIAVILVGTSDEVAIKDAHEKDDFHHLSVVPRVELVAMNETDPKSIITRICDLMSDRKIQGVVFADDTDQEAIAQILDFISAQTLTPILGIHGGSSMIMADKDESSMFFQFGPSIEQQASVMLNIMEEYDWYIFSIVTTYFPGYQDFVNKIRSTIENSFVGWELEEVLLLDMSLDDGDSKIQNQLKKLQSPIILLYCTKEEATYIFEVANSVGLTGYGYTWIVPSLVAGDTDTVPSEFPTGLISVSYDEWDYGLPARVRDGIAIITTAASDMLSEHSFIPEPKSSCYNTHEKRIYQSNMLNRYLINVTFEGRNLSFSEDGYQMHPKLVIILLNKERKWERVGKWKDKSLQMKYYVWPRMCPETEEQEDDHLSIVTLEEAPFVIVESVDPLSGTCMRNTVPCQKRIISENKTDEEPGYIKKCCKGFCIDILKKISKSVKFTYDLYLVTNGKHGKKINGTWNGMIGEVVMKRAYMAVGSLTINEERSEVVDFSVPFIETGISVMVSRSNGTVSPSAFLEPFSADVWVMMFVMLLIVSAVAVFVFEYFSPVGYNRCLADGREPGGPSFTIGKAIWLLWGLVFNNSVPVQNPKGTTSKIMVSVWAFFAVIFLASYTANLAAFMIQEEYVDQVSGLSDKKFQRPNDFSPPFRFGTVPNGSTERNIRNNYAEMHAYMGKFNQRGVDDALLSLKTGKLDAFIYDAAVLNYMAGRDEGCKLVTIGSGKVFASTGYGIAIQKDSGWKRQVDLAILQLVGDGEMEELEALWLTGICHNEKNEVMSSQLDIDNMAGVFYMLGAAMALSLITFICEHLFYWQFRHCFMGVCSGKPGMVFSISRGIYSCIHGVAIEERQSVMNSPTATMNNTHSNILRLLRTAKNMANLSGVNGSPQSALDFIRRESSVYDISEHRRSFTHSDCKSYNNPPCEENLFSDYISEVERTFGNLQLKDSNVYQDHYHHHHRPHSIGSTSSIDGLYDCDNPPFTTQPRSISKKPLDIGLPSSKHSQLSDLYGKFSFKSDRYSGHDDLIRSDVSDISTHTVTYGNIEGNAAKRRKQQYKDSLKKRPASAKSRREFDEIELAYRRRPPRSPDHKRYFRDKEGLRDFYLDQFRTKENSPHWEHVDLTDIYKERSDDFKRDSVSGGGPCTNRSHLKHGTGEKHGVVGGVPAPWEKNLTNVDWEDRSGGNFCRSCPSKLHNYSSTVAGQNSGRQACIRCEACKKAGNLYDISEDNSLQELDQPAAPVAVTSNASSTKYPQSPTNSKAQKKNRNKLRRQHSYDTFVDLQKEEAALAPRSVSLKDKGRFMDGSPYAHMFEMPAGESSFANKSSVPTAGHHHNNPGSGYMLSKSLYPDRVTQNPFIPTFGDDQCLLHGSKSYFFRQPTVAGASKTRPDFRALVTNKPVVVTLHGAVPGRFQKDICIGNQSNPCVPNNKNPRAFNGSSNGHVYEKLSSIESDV

[1] = molecular target: GluN1 I519A co-expressed with GluN2A (Rattus norvegicus, UniProt P35439+Q00959, I519A); conditions: 100 μM glutamate + 3 μM glycine
GluN1/GluN2B = GluN1/GluN2B (Rattus norvegicus, UniProt P35439+Q00960); conditions: 100 μM glutamate + 3 μM glycine; N.E. = no effect at 10 μM TCN-201
Sequence of GluN1/GluN2B (Q00960 27-1482, other chains not shown): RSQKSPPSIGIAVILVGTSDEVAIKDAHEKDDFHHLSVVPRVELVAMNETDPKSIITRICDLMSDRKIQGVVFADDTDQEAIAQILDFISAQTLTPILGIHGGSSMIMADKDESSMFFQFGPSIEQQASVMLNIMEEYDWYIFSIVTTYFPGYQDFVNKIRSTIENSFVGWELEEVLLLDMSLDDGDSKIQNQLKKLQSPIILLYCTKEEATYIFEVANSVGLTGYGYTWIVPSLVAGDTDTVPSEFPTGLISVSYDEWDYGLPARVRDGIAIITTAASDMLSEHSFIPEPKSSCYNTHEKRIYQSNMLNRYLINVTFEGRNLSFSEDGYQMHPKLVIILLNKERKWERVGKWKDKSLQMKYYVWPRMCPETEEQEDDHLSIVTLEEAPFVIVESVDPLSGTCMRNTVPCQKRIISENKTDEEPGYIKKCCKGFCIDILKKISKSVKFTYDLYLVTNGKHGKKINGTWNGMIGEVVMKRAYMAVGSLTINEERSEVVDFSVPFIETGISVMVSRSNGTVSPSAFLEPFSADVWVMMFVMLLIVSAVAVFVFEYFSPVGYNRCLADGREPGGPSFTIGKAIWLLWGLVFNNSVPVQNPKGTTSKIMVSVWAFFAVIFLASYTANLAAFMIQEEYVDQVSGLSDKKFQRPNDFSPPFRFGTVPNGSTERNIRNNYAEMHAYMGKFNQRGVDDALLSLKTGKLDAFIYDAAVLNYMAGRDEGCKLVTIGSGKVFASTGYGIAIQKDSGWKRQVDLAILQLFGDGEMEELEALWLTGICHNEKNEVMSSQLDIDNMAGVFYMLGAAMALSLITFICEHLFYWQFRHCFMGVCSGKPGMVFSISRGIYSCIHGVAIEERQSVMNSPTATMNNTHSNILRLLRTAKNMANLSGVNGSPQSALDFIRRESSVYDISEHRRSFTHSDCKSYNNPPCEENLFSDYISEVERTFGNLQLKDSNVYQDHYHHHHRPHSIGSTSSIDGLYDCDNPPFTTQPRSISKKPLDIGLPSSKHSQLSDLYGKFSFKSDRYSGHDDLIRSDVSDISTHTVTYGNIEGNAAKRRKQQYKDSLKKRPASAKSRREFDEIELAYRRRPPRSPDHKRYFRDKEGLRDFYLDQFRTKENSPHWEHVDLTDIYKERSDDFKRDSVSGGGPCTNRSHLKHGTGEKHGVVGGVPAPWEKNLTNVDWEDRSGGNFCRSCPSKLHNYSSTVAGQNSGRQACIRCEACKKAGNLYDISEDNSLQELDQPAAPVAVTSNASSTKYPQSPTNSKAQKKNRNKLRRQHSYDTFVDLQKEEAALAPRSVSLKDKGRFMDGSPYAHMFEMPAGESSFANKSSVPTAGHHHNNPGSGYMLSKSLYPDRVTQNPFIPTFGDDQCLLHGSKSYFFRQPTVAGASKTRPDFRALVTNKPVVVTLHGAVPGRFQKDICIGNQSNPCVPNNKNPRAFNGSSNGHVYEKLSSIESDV

GluN1/GluN2A L780A = GluN1/GluN2A L780A (Rattus norvegicus, UniProt P35439+Q00959, L780A); conditions: 100 μM glutamate + 3 μM glycine
GluN1/2D-(2A S2) = GluN1/2D-(2A S2) (Rattus norvegicus, UniProt P35439+Q62645, A747T/D725Y/D811G/E700D/E740D/H791Q/I813M/K706R/K717R/K766R/K779Y/L705F/L808V/M763K/M815E/P736R/P799Q/Q699H/Q701Y/Q744S/R693K/R737G/R765G/R795P/R818T/S688T/S721N/S728Q/S822T/T686Q/T743V/T783S/V731T/V780I/Y702S/Y733F); conditions: 100 μM glutamate + 3 μM glycine
Procedure, shortened: as §1

GluN1/2A-(2D ATD) = GluN1/2A-(2D ATD) (Rattus norvegicus, UniProt P35439+Q00959+Q62645, A388P/C399P/D398Q/D403T/E353D/E371T/E400V/G345N/H358N/H387Y/K346R/K368R/K374V/K377S/K394G/L348Y/N367T/N380Q/N404Q/P391S/P401D/Q356L/R360S/R386K/S384R/S395R/S397L/T351N/V365S/V389L/Y355F); conditions: 100 μM glutamate plus 30 μM glycine; vs GluN1/GluN2A

- TCN-201 activity Max. % inhibition (GluN1/GluN2A V783D): 92 ± 2%
- TCN-201 activity nH (GluN1/GluN2A V783D): 1.2
- TCN-201 activity Max. % inhibition (GluN1/GluN2A M788I): 79 ± 3%
- TCN-201 activity nH (GluN1/GluN2A M788I): 1.3
- TCN-201 activity IC50 (GluN1/2A-(2D S1)): did not affect TCN-201 sensitivity
- TCN-201 activity Max. % inhibition (GluN1/2A-(2D S1)): 97 ± 1%
- TCN-201 activity nH (GluN1/2A-(2D S1)): 1.5
- Kb (GluN1/GluN2B F784V): 1380 nM
- TCN-201 activity nH (GluN1/GluN2B F784V; 100 μM glutamate + 3 μM glycine): 1.2
- TCN-201 activity Max. % inhibition [1]: 80 ± 2%
- TCN-201 activity nH [1]: 1.9
- TCN-201 activity IC50 (GluN1/GluN2B): did not inhibit and N.E.
- Response, % of control at 10 μM TCN-201 (GluN1/GluN2A L780A): 67% of control at 10 μM TCN-201
- TCN-201 activity Max. % inhibition (GluN1/2D-(2A S2)): 91 ± 4%
- TCN-201 activity nH (GluN1/2D-(2A S2)): 2.1
- Inhibition by 3 μM TCN-201 (GluN1/2A-(2D ATD)): did not reduce inhibition
Structure (SMILES): O=C(NNC(=O)c1ccc(CNS(=O)(=O)c2ccc(F)c(Cl)c2)cc1)c1ccccc1 [TCN-201, 3-chloro-4-fluoro-N-[(4-[(2-(phenylcarbonyl)hydrazino)carbonyl]phenyl)methyl]-benzenesulfonamide]
